# Measurements published in ChEMBL document CHEMBL3259608, “Synthesis of a terphenyl substituted 4-aza-2,3-didehydropodophyllotoxin analogues as inhibitors of tubulin polymerization and apoptosis inducers” (Bioorg Med Chem, 2014).
# The source made the active and inactive calls. No cut-off for these calls is given here.
# Columns and labels:
# A549 [1] = test: Anticancer activity against human A549 cells after 48 hrs by MTT assay; assay type: functional, cell-based; details: A549, 48 h
# Method in brief: (§1)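 MTT assay: 1×10⁴ cells/well seeded in DMEM with 10% FBS, 24 h at 37°C in CO₂ before dosing. Compounds diluted in medium, vehicle control included, 48 h exposure. MTT (5 mg/mL stock) added for 4 h, formazan dissolved in DMSO, absorbance read at 540 nm. IC50 averaged from three individual experiments.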
# HT-29 = test: Anticancer activity against human HT-29 cells after 48 hrs by MTT assay; assay type: functional, cell-based; details: HT-29, 48 h; method in brief: as §1
# ACHN = test: Anticancer activity against human ACHN cells after 48 hrs by MTT assay; assay type: functional, cell-based; method in brief: as §1
# DU-145 = test: Anticancer activity against human DU145 cells after 48 hrs by MTT assay; assay type: functional, cell-based; details: DU-145, 48 h; method in brief: as §1
# HeLa = test: Anticancer activity against human HeLa cells after 48 hrs by MTT assay; assay type: functional, cell-based; method in brief: as §1
# A549 [2] = test: Cell cycle arrest in human A549 cells assessed as accumulation at sub-G1 phase at 0.5 uM after 48 hrs by propidium iodide staining-based flow cytometric analysis (reference value: 6.47%); assay type: functional
# A549 [3] = test: Cell cycle arrest in human A549 cells assessed as accumulation at sub-G1 phase at 1 uM after 48 hrs by propidium iodide staining-based flow cytometric analysis (reference value: 6.47%); assay type: functional
# A549 [4] = test: Cell cycle arrest in human A549 cells assessed as accumulation at G0/G1 phase at 0.5 uM after 48 hrs by propidium iodide staining-based flow cytometric analysis (reference value: 78.23%); assay type: functional
# A549 [5] = test: Cell cycle arrest in human A549 cells assessed as accumulation at G0/G1 phase at 1 uM after 48 hrs by propidium iodide staining-based flow cytometric analysis (reference value: 78.23%); assay type: functional
# A549 [6] = test: Cell cycle arrest in human A549 cells assessed as accumulation at S phase at 0.5 uM after 48 hrs by propidium iodide staining-based flow cytometric analysis (reference value: 3.57%); assay type: functional
# A549 [7] = test: Cell cycle arrest in human A549 cells assessed as accumulation at S phase at 1 uM after 48 hrs by propidium iodide staining-based flow cytometric analysis (reference value: 3.57%); assay type: functional
# A549 [8] = test: Cell cycle arrest in human A549 cells assessed as accumulation at G2/M phase at 0.5 uM after 48 hrs by propidium iodide staining-based flow cytometric analysis (reference value: 11.73%); assay type: functional
# A549 [9] = test: Cell cycle arrest in human A549 cells assessed as accumulation at G2/M phase at 1 uM after 48 hrs by propidium iodide staining-based flow cytometric analysis (reference value: 11.73%); assay type: functional
# Tubulin (Homo sapiens) [10] = molecular target: T1, Tubulin (Homo sapiens) (UniProt P68371+Q9H4B7+P0DPH7+P68366+Q13509+Q71U36+P04350+Q3ZCM7+P07437+P68363+Q9BQE3+Q6PEY2+Q13885+Q9BVA1+Q9BUF5); test: Inhibition of tubulin (unknown origin) polymerization at 3 uM measured for 1 hr by fluorescence assay relative to control; assay type: protein-complex assay
# Method in brief: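 Tubulin polymerization kit, fluorescence-reporter based. Reaction in PEM buffer with GTP, with or without compound at 3 µM final. Reporter incorporation followed as fluorescence increase (excitation 360 nm, emission 420 nm) for 1 h at 37°C. Mean of two experiments, each in triplicate.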
# Tubulin = test: Inhibition of tubulin (unknown origin) polymerization measured for 1 hr by fluorescence assay; assay type: protein-complex assay, Homo sapiens
# Tubulin (Homo sapiens) [11] = molecular target: T1, Tubulin (Homo sapiens); test: Inhibition of alpha-tubulin polymerization in human A549 cells at 1 uM after 48 hrs by immunohistochemical analysis; assay type: cell-based
# Method in brief: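 A549 cells on coverslips treated 48 h at 1 µM. Fixed in 4% paraformaldehyde for 20 min, permeabilised with 0.2% Triton X-100 for 5 min, then methanol overnight. Blocked in 1% BSA, anti-α-tubulin (1:1000) 2 h at room temperature, FITC anti-mouse secondary 1 h. Microtubule network integrity examined by fluorescence microscopy.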
# A549 [12] = test: Induction of apoptosis in human A549 cells assessed as nuclear condensation at 1 uM after 48 hrs by Hoechst staining-based fluorescence microscopic analysis; assay type: functional, cell-based
# Method in brief: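 10,000 A549 cells on coverslips, 24 h, then fresh medium with compound at 1 µM for 48 h. Vehicle control 0.001% DMSO. Hoechst 33258 added with 4% paraformaldehyde for 30 min at 37°C. Random fields imaged by fluorescence microscopy and scored qualitatively for chromatin condensation and nuclear fragmentation.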
# A549 [13] = test: Induction of apoptosis in human A549 cells assessed as caspase-3 activation at 1 to 2 uM after 48 hrs by ELISA relative to control; assay type: functional
# Method in brief: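 Colorimetric caspase-3 kit used. A549 cells treated 48 h at 1 and 2 µM, pelleted, washed in PBS, lysed 15 min, spun 15 min. Supernatant assayed by ELISA-based readout, fold change versus untreated control. Mean of two experiments, each in triplicate.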
# A549 [14] = test: Induction of apoptosis in human A549 cells assessed as DNA fragmentation at 1 uM after 48 hrs by agarose gel electrophoresis; assay type: functional, cell-based
# Method in brief: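 After 24 h settling, 1×10⁶ A549 cells/well treated 48 h at 1 µM. Pellet washed in PBS and lysed. Supernatant given SDS and RNase A for 2 h at 56°C, then proteinase K for 2 h at 37°C. DNA precipitated with ammonium acetate and cold ethanol at -80°C, washed in 80% ethanol, dissolved in TE. Laddering on 2% agarose gel.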
Compound,IC50 (A549 [1]),IC50 (HT-29),IC50 (ACHN),IC50 (DU-145),IC50 (HeLa),Activity (A549 [2]),Activity (A549 [3]),Activity (A549 [4]),Activity (A549 [5]),Activity (A549 [6]),Activity (A549 [7]),Activity (A549 [8]),Activity (A549 [9]),inhibition (Tubulin (Homo sapiens) [10]),IC50 (Tubulin),inhibition (Tubulin (Homo sapiens) [11]),Activity (A549 [12]),fold change (FC) (A549 [13]),Activity (A549 [14])
O=C1OCC2=C1C(c1ccc(-c3ccc(-c4cc(F)cc(Cl)c4)cc3)cc1)c1cc3[nH]ccc3cc1N2 (stereo unspecified),2.55 µM,8.7 µM,2.95 µM,4.78 µM,3.16 µM,–,–,–,–,–,–,–,–,–,–,–,–,–,–
O=C1OCC2=C1C(c1ccc(-c3ccc(-c4ccc(F)cc4)cc3)cc1)c1c(-c3ccccc3)n[nH]c1N2 (stereo unspecified),1.47 µM,3.31 µM,2.18 µM,4.16 µM,3.8 µM,–,–,–,–,–,–,–,–,–,–,–,–,–,–
O=C1OCC2=C1C(c1ccc(-c3ccc(-c4cc(F)cc(F)c4)cc3)cc1)c1c(-c3ccccc3)n[nH]c1N2 (stereo unspecified),6.72 µM,5.83 µM,14.1 µM,10 µM,8.12 µM,–,–,–,–,–,–,–,–,–,–,–,–,–,–
O=C1OCC2=C1C(c1ccc(-c3ccc(-c4ccc(F)cc4)cc3)cc1)c1c(ccc3cn[nH]c13)N2 (stereo unspecified),0.95 µM,1.69 µM,1.47 µM,1.44 µM,1.94 µM,–,–,–,–,–,–,–,–,–,–,–,–,–,–
O=C1OCC2=C1C(c1ccc(-c3ccc(-c4cc(F)cc(F)c4)cc3)cc1)c1c(ccc3cn[nH]c13)N2 (stereo unspecified),0.91 µM,1.02 µM,0.95 µM,1.28 µM,1.23 µM,1.27%,1.22%,69.78%,41.23%,4.39%,5.21%,24.56%,52.34%,51.3%,2.74 µM,Active,Active,3,Active
O=C1OCC2=C1C(c1ccc(-c3ccc(-c4cc(F)cc(Cl)c4)cc3)cc1)c1c(-c3ccccc3)n[nH]c1N2 (stereo unspecified),2.88 µM,6.3 µM,3.16 µM,5.75 µM,6.02 µM,–,–,–,–,–,–,–,–,–,–,–,–,–,–
O=C1OCC2=C1C(c1ccc(-c3ccc(-c4ccc(C(F)(F)F)cc4)cc3)cc1)c1c(-c3ccccc3)n[nH]c1N2 (stereo unspecified),5.75 µM,8.51 µM,5.24 µM,6.45 µM,6.16 µM,–,–,–,–,–,–,–,–,–,–,–,–,–,–
COc1cc([C@@H]2c3cc4c(cc3[C@@H](O[C@@H]3O[C@@H]5CO[C@@H](C)O[C@H]5[C@H](O)[C@H]3O)[C@H]3COC(=O)[C@H]23)OCO4)cc(OC)c1O [ETOPOSIDE],2.45 µM,1.47 µM,2.04 µM,3.17 µM,2.75 µM,4.93%,4.01%,70.74%,46.09%,4.24%,3.76%,20.09%,46.14%,–,–,–,–,–,–
O=C1OCC2=C1C(c1ccc(-c3ccc(-c4ccc(F)cc4)cc3)cc1)c1cc3[nH]ccc3cc1N2 (stereo unspecified),4.36 µM,8.91 µM,5.75 µM,7.24 µM,9.54 µM,–,–,–,–,–,–,–,–,–,–,–,–,–,–
O=C1OCC2=C1C(c1ccc(-c3ccc(-c4cc(F)c(F)c(F)c4)cc3)cc1)c1c(-c3ccccc3)n[nH]c1N2 (stereo unspecified),4.36 µM,6.45 µM,7.52 µM,6.5 µM,7.07 µM,–,–,–,–,–,–,–,–,–,–,–,–,–,–
O=C1OCC2=C1C(c1ccc(-c3ccc(-c4cc(F)cc(Cl)c4)cc3)cc1)c1c(ccc3cn[nH]c13)N2 (stereo unspecified),7.41 µM,9.42 µM,9.33 µM,12.6 µM,7.53 µM,–,–,–,–,–,–,–,–,–,–,–,–,–,–
O=C1OCC2=C1C(c1ccc(-c3ccc(-c4ccc(OC(F)(F)F)cc4)cc3)cc1)c1c(-c3ccccc3)n[nH]c1N2 (stereo unspecified),0.98 µM,1.77 µM,4.07 µM,1.12 µM,2.23 µM,–,–,–,–,–,–,–,–,–,–,–,–,–,–
O=C1OCC2=C1C(c1ccc(-c3ccc(-c4cc(F)cc(F)c4)cc3)cc1)c1cc3[nH]ccc3cc1N2 (stereo unspecified),5.49 µM,6.45 µM,5.75 µM,8.7 µM,8.51 µM,–,–,–,–,–,–,–,–,–,–,–,–,–,–
O=C1OCC2=C1C(c1ccc(-c3ccc(-c4ccc(C(F)(F)F)cc4)cc3)cc1)c1c(ccc3cn[nH]c13)N2 (stereo unspecified),1.16 µM,2.39 µM,2.75 µM,4.89 µM,7.09 µM,–,–,–,–,–,–,–,–,–,–,–,–,–,–
O=C1OCC2=C1C(c1ccc(-c3ccc(-c4cc(F)c(F)c(F)c4)cc3)cc1)c1c(ccc3cn[nH]c13)N2 (stereo unspecified),3.98 µM,8.91 µM,7.41 µM,6.91 µM,5.49 µM,–,–,–,–,–,–,–,–,–,–,–,–,–,–
COc1cc([C@@H]2c3cc4c(cc3[C@H](O)[C@H]3COC(=O)[C@H]23)OCO4)cc(OC)c1OC [PODOFILOX],3.09 µM,2.29 µM,1.93 µM,3.21 µM,–,–,–,–,–,–,–,–,–,52%,–,–,–,–,–
O=C1OCC2=C1C(c1ccc(-c3ccc(-c4cc(F)c(F)c(F)c4)cc3)cc1)c1cc3[nH]ccc3cc1N2 (stereo unspecified),5.49 µM,6.6 µM,6.45 µM,13.2 µM,10.5 µM,–,–,–,–,–,–,–,–,–,–,–,–,–,–
O=C1OCC2=C1C(c1ccc(-c3ccc(-c4ccc(C(F)(F)F)cc4)cc3)cc1)c1cc3[nH]ccc3cc1N2 (stereo unspecified),10 µM,7.41 µM,7.58 µM,12.6 µM,16.6 µM,–,–,–,–,–,–,–,–,–,–,–,–,–,–
O=C1OCC2=C1C(c1ccc(-c3ccc(-c4ccc(OC(F)(F)F)cc4)cc3)cc1)c1c(ccc3cn[nH]c13)N2 (stereo unspecified),0.87 µM,1 µM,0.95 µM,0.98 µM,1.24 µM,1.08%,1.01%,64.52%,38.41%,2.39%,2.35%,32.01%,58.23%,60.1%,2.95 µM,Active,Active,3,Active
O=C1OCC2=C1C(c1ccc(-c3ccc(-c4ccc(OC(F)(F)F)cc4)cc3)cc1)c1cc3[nH]ccc3cc1N2 (stereo unspecified),5.12 µM,9.33 µM,5.37 µM,6.02 µM,7.41 µM,–,–,–,–,–,–,–,–,–,–,–,–,–,–
